Source: ChEMBL document CHEMBL1147044, “Design of helical, oligomeric HIV-1 fusion inhibitor peptides with potent activity against enfuvirtide-resistant virus” (Proc Natl Acad Sci U S A, 2007)
In brackets after ≈: the same amount, converted by molar mass.

Legend:
[1] = Clearance in cynomolgus monkey at 1 to 2 mg/kg, iv; assay type: ADME, organism-based, Macaca fascicularis; parameters: dose 1-2 mg/kg, route intravenous; conditions: in vivo
How it was run: (§1)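 Male cynomolgus monkeys received a single i.v. dose of about 1–2 mg/kg in isotonic phosphate-mannitol vehicle, given as cassettes (typically n ≤ 8). Plasma was protein-precipitated with 0.5% formic acid in acetonitrile and peptide measured by reversed-phase HPLC. Parameters were fitted with mono- or biexponential models.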

[2] = Half life in cynomolgus monkey at 1 to 2 mg/kg, iv; assay type: ADME, organism-based, Macaca fascicularis; parameters: dose 1-2 mg/kg, route intravenous; conditions: in vivo; how it was run: as §1
[3] = system: Human immunodeficiency virus 1; experiment: Antiviral activity against HIV1 3B infected in human PBMCs by reverse transcriptase assay; assay type: functional, organism-based; conditions: Human immunodeficiency virus 1, 3B
How it was run: (§2)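 CD8-depleted activated PBMC targets infected at high MOI by spinoculation; infected cells incubated with uninfected targets at 2 × 10⁵ cells per well with serially diluted peptide for 9 days. Fresh compound added and samples taken every 2–3 days. Replication read by reverse transcriptase assay; IC50 from reduction in RT signal relative to infected untreated wells.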

[4] = system: Human immunodeficiency virus 1; experiment: Antiviral activity against HIV1 098 isolate infected in human PBMCs by reverse transcriptase assay; assay type: functional, organism-based; how it was run: as §2
[5] = system: Human immunodeficiency virus 1; experiment: Antiviral activity against HIV1 098-T20 isolate infected in human PBMCs by reverse transcriptase assay; assay type: functional, organism-based; how it was run: as §2
[6] = system: Human immunodeficiency virus 1; experiment: Antiviral activity against HIV1 098-T1249 isolate infected in human PBMCs by reverse transcriptase assay; assay type: functional, organism-based; how it was run: as §2
[7] = system: Human immunodeficiency virus 1; experiment: Antiviral activity against HIV1 098-T651 isolate infected in human PBMCs by reverse transcriptase assay; assay type: functional, organism-based; how it was run: as §2
[8] = system: Human immunodeficiency virus 1; experiment: Binding affinity to HIV1 gp41 heptad repeat 1 region assessed as thermal stability of HR1/HR2 peptide bundle complex at 1 uM in presence of 8M urea

| Compound | clearance [1] [mL/min/kg] | half-life [2] [h] | IC50 [3] [µg/mL] | IC50 [4] [µg/mL] | IC50 [5] [µg/mL] | IC50 [6] [µg/mL] | IC50 [7] [µg/mL] | Tm [8] [°C] |
| --- | --- | --- | --- | --- | --- | --- | --- | --- |
| CC[C@H](C)[C@H](NC(=O)[C@H](CC(C)C)NC(=O)[C@H](CO)NC(=O)[C@H](Cc1cnc[nH]1)NC(=O)[C@H](NC(=O)[C@H](CC(C)C)NC(=O)[C@H](CO)NC(=O)[C@@H](NC(=O)[C@H](Cc1ccc(O)cc1)NC(=O)[C@H](CC(N)=O)NC(=O)[C@H](CC(N)=O)NC(=O)[C@@H](NC(=O)[C@H](CCC(=O)O)NC(=O)[C@H](CCCNC(=N)N)NC(=O)[C@H](CC(=O)O)NC(=O)[C@H](Cc1c[nH]c2ccccc12)NC(=O)[C@H](CCC(=O)O)NC(=O)[C@H](CCSC)NC(=O)[C@H](Cc1c[nH]c2ccccc12)NC(=O)[C@@H](NC(=O)[C@@H](N)CCSC)[C@@H](C)O)[C@@H](C)CC)[C@@H](C)O)[C@@H](C)CC)C(=O)N[C@@H](CCC(=O)O)C(=O)N[C@@H](CCC(=O)O)C(=O)N[C@@H](CO)C(=O)N[C@@H](CCC(N)=O)C(=O)N[C@@H](CC(N)=O)C(=O)N[C@@H](CCC(N)=O)C(=O)N[C@@H](CCC(N)=O)C(=O)N[C@@H](CCC(=O)O)C(=O)N[C@@H](CCCCN)C(=O)N[C@@H](CC(N)=O)C(=O)N[C@@H](CCC(=O)O)C(=O)N[C@@H](CCC(N)=O)C(=O)N[C@@H](CCC(=O)O)C(=O)N[C@@H](CC(C)C)C(=O)N[C@@H](CC(C)C)C(=O)O | 7.2 | 0.3 | 0.008 (≈ 1.79 nM) | 0.033 (≈ 7.36 nM) | 0.06 (≈ 13.4 nM) | 0.151 (≈ 33.7 nM) | 7.6 (≈ 1700 nM) | 68 |
| CC[C@H](C)[C@H](NC(=O)[C@H](CC(C)C)NC(=O)[C@H](CO)NC(=O)[C@H](Cc1cnc[nH]1)NC(=O)[C@@H](NC(=O)[C@H](CC(C)C)NC(=O)[C@H](CO)NC(=O)[C@@H](NC(=O)[C@H](Cc1ccc(O)cc1)NC(=O)[C@H](CC(N)=O)NC(=O)[C@H](CC(N)=O)NC(=O)[C@@H](NC(=O)[C@H](CCC(=O)O)NC(=O)[C@H](CCCNC(=N)N)NC(=O)[C@H](CC(=O)O)NC(=O)[C@H](Cc1c[nH]c2ccccc12)NC(=O)[C@H](CCC(=O)O)NC(=O)[C@H](CCSC)NC(=O)[C@H](Cc1c[nH]c2ccccc12)NC(=O)[C@@H](NC(=O)[C@@H](N)CCSC)[C@@H](C)O)[C@@H](C)CC)[C@@H](C)O)[C@@H](C)CC)C(=O)N[C@@H](CCC(=O)O)C(=O)N[C@@H](CCC(=O)O)C(=O)N[C@@H](CO)C(=O)N[C@@H](CCC(N)=O)C(=O)N[C@@H](CC(N)=O)C(=O)N[C@@H](CCC(N)=O)C(=O)N[C@@H](CCC(N)=O)C(=O)N[C@@H](CCC(=O)O)C(=O)N[C@@H](CCCCN)C(=O)N[C@@H](CC(N)=O)C(=O)N[C@@H](CCC(=O)O)C(=O)N[C@@H](CCC(N)=O)C(=O)N[C@@H](CCC(=O)O)C(=O)N[C@@H](CC(C)C)C(=O)N[C@@H](CC(C)C)C(=O)N[C@@H](CCC(=O)O)C(=O)N[C@@H](CC(C)C)C(=O)O | 6.2 | 1.2 | 0.008 (≈ 1.69 nM) | 0.032 (≈ 6.78 nM) | 0.039 (≈ 8.26 nM) | 0.137 (≈ 29 nM) | 4.97 (≈ 1050 nM) | 74 |
| CC[C@H](C)[C@H](NC(=O)[C@H](C)NC(=O)[C@H](CCCNC(=N)N)NC(=O)[C@H](CC(=O)O)NC(=O)[C@H](Cc1c[nH]c2ccccc12)NC(=O)[C@H](C)NC(=O)[C@H](CCC(=O)O)NC(=O)[C@H](Cc1c[nH]c2ccccc12)NC(=O)[C@@H](NC(=O)[C@@H](N)[C@@H](C)O)[C@@H](C)O)C(=O)N[C@@H](C)C(=O)N[C@@H](CCC(=O)O)C(=O)N[C@@H](Cc1ccc(O)cc1)C(=O)N[C@@H](C)C(=O)N[C@@H](C)C(=O)N[C@@H](CCCNC(=N)N)C(=O)N[C@H](C(=O)N[C@@H](CCC(=O)O)C(=O)N[C@@H](C)C(=O)N[C@@H](CC(C)C)C(=O)N[C@H](C(=O)N[C@@H](CCCNC(=N)N)C(=O)N[C@@H](C)C(=O)N[C@@H](C)C(=O)N[C@@H](CCC(N)=O)C(=O)N[C@@H](CCC(=O)O)C(=O)N[C@@H](CCC(N)=O)C(=O)N[C@@H](CCC(N)=O)C(=O)N[C@@H](CCC(=O)O)C(=O)N[C@@H](CCCCN)C(=O)N[C@@H](CC(N)=O)C(=O)N[C@@H](CCC(=O)O)C(=O)N[C@@H](C)C(=O)N[C@@H](C)C(=O)N[C@@H](CC(C)C)C(=O)N[C@@H](CCCNC(=N)N)C(=O)N[C@@H](CCC(=O)O)C(=O)N[C@@H](CC(C)C)C(=O)O)[C@@H](C)CC)[C@@H](C)CC | 0.717 | 16.3 | 0.007 (≈ 1.59 nM) | 0.018 (≈ 4.08 nM) | 0.025 (≈ 5.66 nM) | 0.015 (≈ 3.4 nM) | 0.021 (≈ 4.76 nM) | 86 |
| CC[C@H](C)[C@H](NC(=O)[C@H](C)NC(=O)[C@H](CCCNC(=N)N)NC(=O)[C@H](CC(=O)O)NC(=O)[C@H](Cc1c[nH]c2ccccc12)NC(=O)[C@H](C)NC(=O)[C@H](CCC(=O)O)NC(=O)[C@H](Cc1c[nH]c2ccccc12)NC(=O)[C@@H](NC(=O)[C@@H](N)[C@@H](C)O)[C@@H](C)O)C(=O)N[C@@H](C)C(=O)N[C@@H](CCC(=O)O)C(=O)N[C@@H](Cc1ccc(O)cc1)C(=O)N[C@@H](C)C(=O)N[C@@H](C)C(=O)N[C@@H](CCCNC(=N)N)C(=O)N[C@H](C(=O)N[C@@H](CCC(=O)O)C(=O)N[C@@H](C)C(=O)N[C@@H](CC(C)C)C(=O)N[C@H](C(=O)N[C@@H](CCCNC(=N)N)C(=O)N[C@@H](C)C(=O)N[C@@H](CC(C)C)C(=O)N[C@@H](CCC(N)=O)C(=O)N[C@@H](CCC(=O)O)C(=O)N[C@@H](CC(C)C)C(=O)N[C@@H](CCC(N)=O)C(=O)N[C@@H](CCC(=O)O)C(=O)N[C@@H](CCCCN)C(=O)N[C@@H](CC(N)=O)C(=O)N[C@@H](CCC(N)=O)C(=O)N[C@@H](C)C(=O)N[C@H](C(=O)N[C@@H](CC(C)C)C(=O)N[C@@H](CCCNC(=N)N)C(=O)N[C@@H](CCC(=O)O)C(=O)N[C@@H](CC(C)C)C(=O)O)[C@@H](C)CC)[C@@H](C)CC)[C@@H](C)CC | – | – | – | – | – | – | – | 84 |
| H-MTWEAWDRAIAEYAARIEALIRAAQEQQEKNEAALREL-OH | 0.533 | 5.1 | 0.007 | 0.026 | 0.033 | 0.014 | 0.021 | – |
| H-MTWMAWDRAIANYAALIHALIEAAQNQQEKNEAALLEL-OH | – | – | 0.061 | 0.079 | 0.079 | 0.12 | 0.25 | – |
| H-TTWEAWDRAIAEYAARIEALIRAAQEQQEKNEAILREL-OH | 1.1 | 3.4 | 0.007 | 0.021 | 0.034 | 0.024 | 0.039 | – |
| H-TTWEAWDRAIAEYAARIEALIRALQELQEKLEAILREL-OH | 0.05 | 35.4 | 3.16 | > 20 | > 20 | > 20 | > 20 | – |
| H-TTWEAWDRAIAEYAARIEALIRALQELQEKNEAILREL-OH | 0.15 | 9.6 | 0.065 | 0.118 | 0.154 | 0.192 | > 20 | – |
| H-TTWEAWDRAIAEYAARIEALIRALQEQQEKNEAALREL-OH | 0.167 | 15.2 | 0.011 | 0.035 | 0.028 | 0.035 | 0.05 | – |
| H-TTWEEWDREINEYTSRIESLIRESQEQQEKNEQELREL-OH | – | – | 0.012 | 0.021 | 0.056 | 0.037 | 0.167 | 80 |
